In ChEMBL document CHEMBL1142064, “Concentration-dependent effects of caspofungin on the metabolic activity of Aspergillus species” (2007) one finds MMC, Activity and minimal effective concentration data, which are given here for one compound.

Format in all cases: functional
Assay [1] has as its system Aspergillus fumigatus. The assay can be described thus: Metabolic activity of Aspergillus fumigatus by XTT assay relative to control. In outline: (§1)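 Wells from the 48 h caspofungin microdilution (0.008 to 8 μg/ml) were read right after microscopic MEC reading. XTT plus menadione was added to final 100 μg/ml XTT and 6.25 μM menadione, then incubated 2 h at 37°C and shaken. Absorbance read at 450 nm with 630 nm reference. Percent metabolic activity = background-subtracted drug well / background-subtracted drug-free control × 100. Triplicate.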
On the technique in general: Tetrazolium dyes change colour on reduction, which living cells bring about.

In assay [2] the test system is Aspergillus flavus. Description: Metabolic activity of Aspergillus flavus at 0.25 ug /ml using after 2 hrs by XTT assay relative to control. The gist of the method:
as §1

Assay [3] deals with Aspergillus fumigatus. Description: Metabolic activity of Aspergillus fumigatus at 8 ug/ml by XTT assay relative to control. In outline: (§2)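 Optimized XTT read-out (100 μg/ml XTT, 6.25 μM menadione, 2 h at 37°C) applied after 48 h caspofungin exposure. Percent metabolic activity in the 8 μg/ml well, calculated as background-corrected absorbance (450/630 nm) relative to the drug-free control. Compared within each species against the value at the concentration giving the lowest activity.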

For assay [4], the system named is Aspergillus flavus. The assay can be described thus: Metabolic activity of Aspergillus flavus at 8 ug/ml by XTT assay relative to control. In outline: as §2
Assay [5] deals with Aspergillus flavus. The assay can be described thus: Metabolic activity of Aspergillus flavus at 2 ug /ml after 2 hrs by XTT assay relative to control. The gist of the method:
as §1

Assay [6] concerns Aspergillus flavus. The assay can be described thus: Metabolic activity of Aspergillus flavus determined as X-MEC relative to control. In outline:
(§3)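 X-MEC: lowest caspofungin concentration whose percent metabolic activity (optimized XTT, 100 μg/ml XTT, 6.25 μM menadione, 2 h, after 48 h incubation) is at or below a species-specific cutoff. Cutoffs were tested in 5% steps around the species median activity at the microscopic MEC and chosen for best ±1 dilution agreement with the microscopic MEC.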

The subject of assay [7] is Aspergillus fumigatus. Description: Metabolic activity of Aspergillus fumigatus at 0.5 ug/ml after 2 hrs by XTT assay relative to control. In outline: as §1
The test system of assay [8] is Aspergillus fumigatus. The assay can be described thus: Antifungal activity against Aspergillus fumigatus after 48 hrs. Particulars: read-out: MEC. The gist of the method: (§4)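 Broth microdilution following CLSI M38-A in RPMI 1640 with l-glutamine, no bicarbonate, buffered to pH 7.0 with 0.165 M MOPS. Caspofungin twofold dilutions, 0.008 to 8 μg/ml final. Inoculum 2.5 × 10⁴ conidia/ml of clinical isolates. Incubation 37°C for 48 h. MEC read microscopically as the lowest concentration giving short, stubby, highly branched hyphae. Run in triplicate.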

The subject of assay [9] is Aspergillus fumigatus. Description: Metabolic activity of Aspergillus fumigatus determined as X-MEC relative to control. In outline:
as §3

Assay [10] relates to Aspergillus terreus. Description: Antifungal activity against Aspergillus terreus after 48 hrs. Particulars: read-out: MEC. In outline:
as §4

For assay [11], the system named is Aspergillus terreus. The assay can be described thus: Metabolic activity of Aspergillus terreus at 0.5 ug/ml after 2 hrs by XTT assay relative to control. The gist of the method: as §1
Assay [12] concerns Aspergillus terreus. The assay can be described thus: Metabolic activity of Aspergillus terreus determined as X-MEC relative to control. The gist of the method:
as §3

Assay [13] has as its system Aspergillus terreus. Description: Metabolic activity of Aspergillus terreus at 1 ug/ml after 2 hrs by XTT assay relative to control. The gist of the method: as §1
Assay [14] concerns Aspergillus fumigatus. Description: Metabolic activity of Aspergillus fumigatus at 0.75 ug/ml after 2 hrs by XTT assay relative to control. The gist of the method: as §1
The test system of assay [15] is Aspergillus flavus. Description: Antifungal activity against Aspergillus flavus after 48 hrs. Particulars: read-out: MEC. The gist of the method:
as §4

For assay [16], the system named is Aspergillus terreus. The assay can be described thus: Metabolic activity of Aspergillus terreus at 8 ug/ml by XTT assay relative to control. In outline:
as §2

In assay [17] the test system is Aspergillus terreus. Description: Metabolic activity of Aspergillus terreus by XTT assay relative to control. The gist of the method:
as §1

Consider `CC[C@H](C)C[C@H](C)CCCCCCCCC(=O)N[C@H]1C[C@@H](O)[C@@H](NCCN)NC(=O)[C@@H]2[C@@H](O)CCN2C(=O)[C@H]([C@H](O)CCN)NC(=O)[C@H]([C@H](O)[C@@H](O)c2ccc(O)cc2)NC(=O)[C@@H]2C[C@@H](O)CN2C(=O)[C@H]([C@@H](C)O)NC1=O` [CASPOFUNGIN], for which the MMC stood at 0.75 µg/mL in assay [1] and 1 µg/mL in [17]. Moreover, the Activity stood at 25% in assay [2]; 51% in assay [3]; 20% in assay [4]; 17% in assay [5]; 40% in assay [6]; 42% in [7]. In addition, the Activity in assay [9] was 60%; in assay [11], 53%; in [12], 65%; in assay [13], 38%; in assay [14] it was 28%; in assay [16], 57%. The minimal effective concentration in assay [8] came to 0.5 µg/mL; in assay [10], 0.5 µg/mL; in assay [15], 0.25 µg/mL.
